Published values collected from several papers.
Lines come from different studies, so protocols differ.

| SMILES | tested on | assay | system | conditions | measurement | value |
| --- | --- | --- | --- | --- | --- | --- |
| O=C(CN1C(=O)/C(=C/c2ccccc2Cl)SC1=S)Nc1ccccc1 | PC-3 | cell growth or viability, MTT | – | 10 µM | inhibition | 22.6% |
| COc1cc(Nc2nccc(-c3cnn4nc(OC)ccc34)n2)cc(C(F)(F)F)c1 | Ishikawa | cell growth or viability, ATP luminescence | – | – | IC50 | 450 nM |
| O=C(CN1C(=O)/C(=C/c2ccc[nH]2)SC1=S)Nc1ccccc1 | A549 | cell growth or viability, MTT | – | 10 µM | inhibition | 21.4% |
| COc1ccccc1-c1n[nH]c2nc(N[C@H]3CC[C@H](NS(=O)(=O)CCCOCCOCCNC(=O)OC(C)(C)C)CC3)ncc12 | Leishmania donovani | parasite growth | THP-1 | intracellular, amastigote | EC50 | 5240 nM |
| O=C(Cc1c[nH]c2ccccc12)Nc1cccc(Br)c1 | – | ABTS scavenging | – | – | IC50 | 1140 nM |
| CC1(C)S[C@@H]2[C@H](NC(=O)[C@H](N)c3ccccc3)C(=O)N2[C@H]1C(=O)O | Moraxella catarrhalis | microbial growth, broth dilution | ATCC25238 | – | MIC | < 0.25 µg/mL |
| O=C(Cc1c[nH]c2ccccc12)Nc1ccc(I)cc1 | – | ABTS scavenging | – | – | IC50 | 660 nM |
| O=C(CN1C(=O)/C(=C/c2ccccc2F)SC1=S)Nc1ccccc1 | PC-3 | cell growth or viability, MTT | – | 10 µM | inhibition | 16.8% |
| Cc1ccc(Cl)cc1NC(=O)Cc1c[nH]c2ccccc12 | – | ABTS scavenging | – | – | IC50 | 1280 nM |
| O=C(CN1C(=O)/C(=C/c2cccc([N+](=O)[O-])c2)SC1=S)Nc1ccccc1 | PC-3 | cell growth or viability, MTT | – | 10 µM | inhibition | 17.6% |
| COc1ccc(OC)c(NC(=O)Cc2c[nH]c3ccccc23)c1 | – | ABTS scavenging | – | – | IC50 | 1430 nM |
| COc1ccc(-c2ccc(-c3ccc(C(=N)N)nc3)s2)cc1 | OVCAR-4 | cell growth or viability, SRB | – | – | GI50 | 1790 nM |
